Assay results: ChEMBL document CHEMBL4359877, “Identification of benzothiazinones containing an oxime functional moiety as new anti-tuberculosis agents” (Eur J Med Chem, 2019)
In brackets after ≈: the same amount, converted by molar mass.

Columns and labels:
[1] = tested on: Mycobacterium tuberculosis; assay: Antimycobacterial activity against Mycobacterium tuberculosis H37Rv ATCC 27294 assessed as reduction in bacterial cell growth incubated for 7 days by microplate alamar blue assay; type: functional; conditions: H37Rv ATCC 27294, 168 h
In short: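 MABA: H37Rv or clinical MDR isolates (resistant to INH and RFP, Beijing Chest Hospital patients) grown to late log phase in 7H9 with glycerol, Tween 80 and ADC, washed, filtered and frozen. Two-fold compound dilutions with 2 × 10⁵ CFU per well, 37 °C; Alamar blue plus Tween 80 added on day 7, fluorescence (ex 530/em 590) read after 16–24 h. MIC = lowest concentration giving ≥90% fluorescence reduction versus mean of bacterium-only controls; RIF and INH as positive controls.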

[2] = Cytotoxicity against African green monkey Vero cells assessed as reduction in cell viability; type: cell-based; conditions: chlorocebus sabaeus

SMILES	MIC90 [1]	CC50 [2]
CCO/N=C(\C)CN1CCN(c2nc(=O)c3cc(C(F)(F)F)cc([N+](=O)[O-])c3s2)CC1	< 0.016 µg/mL	> 64 µg/mL
C/C(CN1CCN(c2nc(=O)c3cc(C(F)(F)F)cc([N+](=O)[O-])c3s2)CC1)=N\OCc1ccccc1	< 0.016 µg/mL	> 64 µg/mL
CCON=C1CCC(CN2CCN(c3nc(=O)c4cc(C(F)(F)F)cc([N+](=O)[O-])c4s3)[C@@H](C)C2)CC1 (stereo not given in full)	< 0.016 µg/mL	> 64 µg/mL
CON=C1CCC(CN2CCN(c3nc(=O)c4cc(C(F)(F)F)cc([N+](=O)[O-])c4s3)C[C@@H]2C)CC1 (stereo not given in full)	< 0.016 µg/mL	> 64 µg/mL
CO/N=C(\C)CCN1CCN(c2nc(=O)c3cc(C(F)(F)F)cc([N+](=O)[O-])c3s2)CC1	< 0.016 µg/mL	> 64 µg/mL
CON=C1CCC(CN2CCN(c3nc(=O)c4cc(C(F)(F)F)cc([N+](=O)[O-])c4s3)C[C@H]2C)CC1 (stereo not given in full)	< 0.016 µg/mL	> 64 µg/mL
CON=C1CCC(CN2CCN(c3nc(=O)c4cc(C(F)(F)F)cc([N+](=O)[O-])c4s3)[C@@H](C)C2)CC1 (stereo not given in full)	< 0.016 µg/mL	> 64 µg/mL
CCO/N=C(\C)CN1CCC2(CCN(c3nc(=O)c4cc(C(F)(F)F)cc([N+](=O)[O-])c4s3)CC2)C1	0.029 µg/mL (≈ 0.0565 µM)	
CCON=C1CCC(CN2CCN(c3nc(=O)c4cc(C(F)(F)F)cc([N+](=O)[O-])c4s3)C[C@H]2C)CC1 (stereo not given in full)	< 0.016 µg/mL	> 64 µg/mL
CON=C1CC(CN2CCN(c3nc(=O)c4cc(C(F)(F)F)cc([N+](=O)[O-])c4s3)CC2C)C1 (stereo not given)	0.056 µg/mL (≈ 0.115 µM)	
C/C(CCN1CCC2(CCN(c3nc(=O)c4cc(C(F)(F)F)cc([N+](=O)[O-])c4s3)CC2)C1)=N/OCc1ccccc1	0.119 µg/mL (≈ 0.202 µM)	
CO/N=C(\C)CN1CCC2(CCN(c3nc(=O)c4cc(C(F)(F)F)cc([N+](=O)[O-])c4s3)CC2)C1	0.085 µg/mL (≈ 0.17 µM)	
CO/N=C(\C)CN1CCN(c2nc(=O)c3cc(C(F)(F)F)cc([N+](=O)[O-])c3s2)CC1	0.037 µg/mL (≈ 0.0831 µM)	
CON=C1CCC(CN2CCN(c3nc(=O)c4cc(C(F)(F)F)cc([N+](=O)[O-])c4s3)[C@H](C)C2)CC1 (stereo not given in full)	0.023 µg/mL (≈ 0.0448 µM)	
CCON=C1CC(CN2C(C)CN(c3nc(=O)c4cc(C(F)(F)F)cc([N+](=O)[O-])c4s3)CC2C)C1 (stereo not given)	0.056 µg/mL (≈ 0.109 µM)	
CCON=C1CCC(CN2CCN(c3nc(=O)c4cc(C(F)(F)F)cc([N+](=O)[O-])c4s3)C[C@@H]2C)CC1 (stereo not given in full)	< 0.016 µg/mL	> 64 µg/mL
